# In the library only some 3.5% were active in any assay of this set; here they are far more common.
# RGS4 pot – RGS4 potentiation or activation | HEK293 M3R/inducible RGS4, carbachol calcium flux Fluo4; active compounds read low | B-score at 10 µM | 0.92% of 310,000 active | AID 463111;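 active = B-score of the integrated calcium signal more than 4 SD below the library mean, with starting fluorescence not abnormally high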;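 note: negative B-score means reduced calcium response which marks RGS4 activation or potentiation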
#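 Detection: kinetic calcium fluorescence imaging with Fluo4-AM dye, 2 µM / Material: HEK293 cells with stable M3R and inducible RGS4 / Schedule: recording 10 s baseline at 1 Hz, 100 s post-agonist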
# MrgX1 agonist – activates human MrgX1 receptor signaling | Q96LB2 | MrgX1-HEK293 cells, Fluo-4 calcium fluorescence, agonist mode; active compounds read high | B-score at 10 µM | 0.44% of 310,000 active | AID 588627;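 active = calcium response B-score plate-corrected fluorescence ratio at least 3 library SD, with starting fluorescence B-score inside 5 SD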
#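 Material: HEK293 cells stably expressing human MrgX1 receptor | Quantity: 15,000 cells per well | Times: Cells plated overnight, dye loaded 0.5 h 37 °C, 0.5 h room temperature | Measured by: Kinetic Fluo-4 NW fluorescence of intracellular calcium | Control set: Positive and negative controls per plate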
# RGS4 inh – inhibitors of human RGS4; B-score at 10 µM; 0.45% of 310,000 active; HEK293 M3R/RGS4 inducible, Fluo-4 calcium flux; active compounds read high; triggered by carbachol at its EC20; P49798;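 active = B-score, a plate-corrected calcium signal, over three deviations above library mean, with baseline fluorescence within five deviations of library mean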;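 note: RGS4 expression induced by doxycycline in cells with stable M3 receptor; B-score is computed from the integrated fluorescence ratio over baseline after carbachol; higher B-score means a larger calcium signal and so more RGS4 inhibition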
# Target sequence (P49798 whole entry, looked up): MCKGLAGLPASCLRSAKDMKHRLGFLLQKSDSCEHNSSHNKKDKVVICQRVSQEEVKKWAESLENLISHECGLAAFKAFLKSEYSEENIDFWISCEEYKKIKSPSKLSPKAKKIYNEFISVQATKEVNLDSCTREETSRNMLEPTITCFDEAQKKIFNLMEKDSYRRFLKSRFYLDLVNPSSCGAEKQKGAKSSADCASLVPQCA
# MrgX1 allo act – human MrgX1 positive allosteric modulation, primary screen; 0.63% of 310,000 active; AID 588675; MrgX1-HEK293, Fluo-4 calcium flux, FDSS; active compounds read high; B-score at 10 µM;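 active = plate-corrected calcium response at least 3 library SD above typical, normal starting fluorescence, not activating the receptor alone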;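 note: compound read alongside a low EC10 to EC30 dose of BAM8-22 agonist; peak minus trough fluorescence over baseline measured at the second addition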
# MrgX1 antagonist – human MrgX1 receptor antagonism, primary screen; Q96LB2; MRGX1-HEK293 calcium flux, Fluo-4, BAM8-22 antagonism; active compounds read low; B-score at 10 µM; 1.3% of 310,000 active;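 active = calcium-response B-score plate-corrected more than 3 library SD below zero, starting fluorescence within 5 deviations, no agonist response on first addition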;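 note: peak minus trough fluorescence over baseline after final BAM8-22 challenge near maximal dose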
# MrgX1 antag conf – human MrgX1 receptor antagonism, re-confirmation screen | MrgX1-HEK293, BAM8-22 calcium flux, Fluo-4; active compounds read low | AID 602420 | shares compounds with MrgX1 antagonist | 19% of 2,300 active | remaining BAM8-22 calcium response % of control (active compounds read low), % at 10 µM;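 active = remaining agonist calcium response no higher than 100% minus 3 SD of agonist-only control wells, with starting fluorescence near control levels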;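 note: agonist BAM8-22 given at a near maximal EC90 to ECmax level; peak minus minimum fluorescence divided by baseline after agonist addition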
# HEK293 Ca flux – MrgX1 antagonist counter-screen hit in parental HEK293 cells. shares compounds with MrgX1 antagonist. Fluo-4 calcium fluorescence, FDSS. 2% of 4,000 active. fluorescence ratio F(max-min)/F0 at 10 µM;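 active = duplicate-averaged calcium fluorescence ratio at least three times the standard deviation of buffer wells, a nonspecific response in parental cells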
# HEK293 Ca counter – MrgX1 allosteric activator counter-screen hit in parental HEK293 cells; shares compounds with MrgX1 antagonist; parental HEK293 calcium flux, Fluo-4 fluorescence ratio; active compounds read high; fluorescence ratio F(max-min)/F0 at 10 µM; 0.4% of 4,000 active;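 active = calcium fluorescence ratio, averaged over duplicates, at least 3 SD of the buffer-well ratio, meaning a nonspecific response in receptor-free cells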;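 note: untransfected parental HEK293 lacking MrgX1 used as counterscreen for MrgX1 allosteric activators; fluorescence change taken during the second addition on a kinetic imager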
# HEK293 Ca cntr2 – MrgX1 activator counter-screen hit in parental HEK293 cells; fluorescence ratio F(max-min)/F0 at 10 µM; shares compounds with MrgX1 antagonist; 8.7% of 4,000 active; Fluo-4 calcium fluorescence (FDSS); active compounds read high;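 active = calcium fluorescence ratio at least three times the spread of buffer wells, meaning a non-specific response in parental cells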
# Numbers without * were called inactive; i = inactive; / = no result given.
SMILES,RGS4 pot,MrgX1 agonist,RGS4 inh,MrgX1 allo act,MrgX1 antagonist,MrgX1 antag conf,HEK293 Ca flux,HEK293 Ca counter,HEK293 Ca cntr2
COCCn1nnnc1C(c1ccc(OC)cc1)N1CCN(c2ccccc2F)CC1 (centres undefined),i,i,i,i,-5.7*,i,i,i,i
CC1CCN(C(=O)C2CCC(CNS(=O)(=O)c3cccc4cccnc34)CC2)CC1 (centres undefined),i,i,i,i,-5.3*,i,i,i,i
Cn1c(=O)c2c(SCC(=O)N3CCCC3)nc(-c3ccccc3)nc2n(C)c1=O,i,i,i,i,-6*,i,i,i,i
O=C(CSc1nc2scc(-c3ccccc3)c2c(=O)[nH]1)NCCc1ccccc1,i,i,i,i,i,/,/,/,/
CC1Cc2ccccc2N1C(=O)CSc1nc2cc3c(cc2cc1C#N)OCO3 (centres undefined),/,i,/,i,-8.5*,i,i,i,i
Cc1cc(NC(=O)C(C)SCC(=O)Nc2ccccc2N2CCCC2)no1 (centres undefined),i,i,i,i,-11*,76%*,i,i,i
COc1ccc(CNC(=O)CC2Sc3ccccc3NC2=O)cc1 (centres undefined),i,i,i,i,i,/,/,/,/
COc1cc(NC(=O)C2COc3ccccc3O2)c(OC)cc1Cl (centres undefined),i,i,i,i,i,/,/,/,/
CC1CCN(CCOc2cccc(Br)c2)CC1,i,i,i,i,i,/,/,/,/
CC(=O)N1c2ccc(S(=O)(=O)N3CCC(C(=O)Nc4cccc(C)c4C)CC3)cc2CC1C (centres undefined),i,i,i,i,i,/,/,/,/
Cc1ccc(Cl)cc1N1CCN(C(=O)c2ccc(CS(=O)Cc3ccc(Cl)cc3)o2)CC1 (centres undefined),i,i,i,i,i,/,/,/,/
CC(=O)NCc1ccc(C(=O)CCl)s1,i,i,i,i,i,/,/,/,/
Cc1nc(N2CCCCCC2)c2ccccc2n1,i,i,i,i,-4.7*,i,i,i,i
CC(=O)Cc1ccccc1OC(=O)c1ccco1,i,i,i,i,-6.2*,i,i,i,i
Cc1ccc(C(=O)NCc2ccc3c(c2)OCO3)o1,i,i,i,i,i,/,/,/,/
C[C@@H]1NC(=O)c2cc([N+](=O)[O-])cc(I)c2OCC[C@@H](C(=O)NC(CC(=O)O)C(N)=O)NC(=O)[C@H](CCC(=O)O)NC1=O (some centres undefined),/,i,/,i,i,/,/,/,/
CCCOC(=O)c1ccc(NC(=O)C(CC)CC)cc1,i,i,i,i,-6.4*,i,i,i,i
COc1ccc(C2=C(C=C(C#N)C#N)C(c3ccccc3C)c3ccccc3O2)cc1OC (centres undefined),i,i,i,i,i,/,/,/,/
COc1cc(S(=O)(=O)N2CCOCC2)ccc1NC(=O)CN1c2cccc3cccc(c23)S1(=O)=O,i,i,i,i,-8.4*,i,i,i,i
CC(C)c1ccc(NC(=O)c2ccccc2NC(=O)C2CC=CCC2C(=O)O)cc1 (centres undefined),i,i,i,i,i,/,/,/,/
CC(OC(=O)COc1cccc2c1OC(C)(C)C2)C(=O)Nc1ccc(S(N)(=O)=O)cc1 (centres undefined),i,i,i,i,-5.4*,i,i,i,i
CCOc1ccc2c(c1)/C(=C(\C(Cl)=C(Cl)Cl)[N+](=O)[O-])N2,i,i,i,i,i,/,/,/,/
COc1ccc2ccc(=O)oc2c1,i,i,i,i,i,/,/,/,/

# Source: PubChem BioAssay
